In the RNAGym collection of RNA variant scans (doi:10.1126/science.aae0568):
This sample holds only a part of the variants without activity.

B1: tRNA (parent)
chain: GUUCCGUUGGCGUAAUGGUAACGCGUCUCCCUCCUAAGGAGAAGACUGCGGGUUCGAGUCCCGUACGGAACG

Variants of: B1
Experiment: yeast fitness relative to wild type (ratio to wild type); higher = fitter; tRNA-Arg(CCU), competitive growth, 37 C, YPD
Procedure, shortened: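 Gene amplicons from the start population and from each of six end populations were read by 100-nucleotide paired-end sequencing. Those end populations came from pooled Saccharomyces cerevisiae strains carrying tRNA-Arg(CCU) gene variants at the native locus, competed in YPD at 37°C for 24 hours. Fitness relative to wild type was worked out from changes in genotype frequencies. Genotypes needed ≥ 100 starting reads, and estimates < 0.5 were set to 0.5.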

Variant | yeast fitness
GUUCCGUUGGCGUAAUGGUGACGCGUCUCCUUCCUAAGGAGAAGACUGCGGGUUCGAGUCCCGUACGGCACG [A20G C31U A69C] | 0.833
GUUCCGUUGGCGUAAUGGUAACGCGUCUCCCUCCUAAGGAGAAGACUGCGGGUUCGAGUUCCGUAUGGAACG [C60U C66U] | 0.711
GUUCCGAUGGCGUAAUGGUAACGCGUCUCUCUCCUAAGGAGAAGAUUGCGGGUUGGAGUCCCGUACGGAACG [U7A C30U C46U C55G] | ≤ 0.5
GUUCCGUUGACGUAAUGGUAACGCGUCUCCCUUCUAAGGAGAAGACUGCAGGUUCGAGUCCCGUACGGAACG [G10A C33U G50A] | ≤ 0.5
GUUCCGUUGGCGUCAUGGUACCGUGUCUCCCUCCUUAGGAGAUGACUGCGGGUUCGACUCCCGUACGGAACG [A14C A21C C24U A36U A43U G58C] | ≤ 0.5
GUUCCGUUGGCGUAAUGGUAACGCGUUUCCCUCCUAAGGAGAAGACUGCGCGUUAGAGUACCGUACGGAACG [C27U G51C C55A C60A] | ≤ 0.5
GUUCCGUUGGCGUAAUGGUAGCGCGUCUCCCUCCUAAGGAGAAGACUGCGGGAUCGUGUCCCGUUCGGAACG [A21G U53A A57U A65U] | 0.52
GUUCCGUUGGCGUAUUGGUAACGCGUCUCCCUCCUACGGAGAAGACUGCGGGUUCGAGUCCCGUACGGAACG [A15U A37C] | 0.678
GUUCCGUUGGCGUAAUGGUAGCGCGUCUCCCUCCUAAGGAGAUGACUGCGGGUUCGAGUCCCGUACGGAACG [A21G A43U] | 0.963
GUUCCGUCGGCGUAAUGGUAACGCGUCUCCCUCCUAAGGAGAAGACUCCGGAUUCGAGUCCCGUAAGGAACG [U8C G48C G52A C66A] | ≤ 0.5
GUUCCGUUGGCGUAAUGGUUACGCGUCACCCUUCUAAGGAGAAGACUGCGGGUUCGAGUCCCGUACGGAACG [A20U U28A C33U] | ≤ 0.5
GUUCCGUUGGCGUCAUGGUAAAGCGUCUCCCUCCUAAGGAGAAGAAUGCGGGUUCGAGUCCCGCACGGAACG [A14C C22A C46A U64C] | ≤ 0.5
GUUCCGUUGGCGUAAUGGUAAGGCGUCUCCCUCCUAAGGAGAAGAAUGUGGGUUCGAGUCCCGUACGAAACG [C22G C46A C49U G68A] | ≤ 0.5
GUUCGGUUGGGGUAAUGGUAACGCGUCUCCCUCCCAAGGAGAAGACUGCGGGUUCGAGUCCCGUACGGAACG [C5G C11G U35C] | 0.643
GUUCCGUUGGCGUAGUGGUAACGCGUCUCCCUCCUAAGGAGAAGAAUGCGGGUUCGAGUCCCGUACGGAACG [A15G C46A] | 0.884
GUUCCGUUGGCGUAAUGGUAAUGCGUCUCCCUCCUAAGGAGAAGACUGCGGGUUCGACUCCCGUACGGGACG [C22U G58C A69G] | 0.602
GUUCCCUUGGCGUAAUGGUAAAGCGUCUCCGUCCUAAGGAGAAGACUGCGGGUUCGAGUCCCGUCCGGAACG [G6C C22A C31G A65C] | ≤ 0.5
GUUCCGUUGAAGUAAUGGUAACGCGUCUCCCUCCUAAGCAGAACACUGCGGCCUCGAGUCCCGUAGGGAACG [G10A C11A G39C G44C G52C U53C C66G] | ≤ 0.5
GUUCCGUUGGAGUAAUGGUAACGCGUCUCCCUCCUAAGGAGAAGACGGCGGGUUCGAGUCCCGUACGGAACG [C11A U47G] | 0.542

Variant | yeast fitness
GUUCCGUUGGCGUAAUGGUAACGCGUCUACCUCCUAAGGAGAAGACUGCGGGUUCGACUCCCGUACAGAACG [C29A G58C G67A] | 0.589
GUUCCGUUGGCGUAAUGGUAACGCGUCUCCCUCCUAAGGAGCAGACUGCGGGUACGAGUCCCGUACCGUACG [A42C U54A G67C A69U] | 0.571
GUUCCGUUGGCGUAAUGGUAACGCCUCUCCCUCCUAAGGAGAAGACUGCGGGUUCGACUCCCGUUCGGAACG [G25C G58C A65U] | 0.928
GUUCCGUUGGGGUAAUGGUGACGCGUCUCCCUCCUAAGGAGAAGACUGGGGGUUCGAGUCCCGUACGGAACG [C11G A20G C49G] | ≤ 0.5
GUUUCGUUGGCGUAAUGGUAACGCGCCUCCAUCCUAAGGAGAAGACUGGGGGUUCGAGUCCCCUACGGUACG [C4U U26C C31A C49G G63C A69U] | ≤ 0.5
GUUCCGUUGGCGUAAUGGUAACGCGACUCCCUCCUUAGGAGAAGACUGAGGGUUCGAGUCCCGUACGGAACG [U26A A36U C49A] | ≤ 0.5
GUUGCGUUGGCGUGAUGGUAACGCGUCUCCCUCCUAAGGAGAAGACUGCGGAUUCGAGUCCCGUACGGAACG [C4G A14G G52A] | ≤ 0.5
GUUACGUUGGCGUAAUGGUGACGCGUCGCCCUCCUAAGGAGAAGACUGCGGGUUCGAGUCCCGUACGCACCG [C4A A20G U28G G68C A70C] | ≤ 0.5
GUUCCGUUGGCGUAAUGGUAACGCGUCUCCCUCCUAAGGAGAAGAAUGCGGGUUCGAGUCCCAUACAGAACG [C46A G63A G67A] | 0.552
GUUCCGUUGGCGUAAUGGUAACGCGUCUCCGUUCUAAGGAGAAGACUGCGGGUUCGAGGCCCGUAUGAAACG [C31G C33U U59G C66U G68A] | 0.543
GUUCGGUUGGCGUAAUGGUAACGCGUCUCCCUCCUAAGGAGAAGACUGCGGGUUCGAGUCCCGGAUGGAACG [C5G U64G C66U] | 0.593
GGUCCGUUGGCGUAAUGGUAACGCGCCUCCCUCCUAAGGAGAAGACUGCGGGUUCGAGUCCCGUACGGAACG [U2G U26C] | 0.918
GUUCCGUUGGCGUAAUGGUAACCCGUCUCCCUCCUAAGGAGAAGACUGAGGGUUCGAGCCCCGUACAGGACG [G23C C49A U59C G67A A69G] | ≤ 0.5
GUUCCGUUGGCGUAAUGAUAACGCGUCUCCCUCCUAAGGAGAAGAUUGUGGGUUCGAGCCCCGUACGAAACG [G18A C46U C49U U59C G68A] | ≤ 0.5
GUACCGUUGGCGUAAUGGUAACGCGUCACCCUCCUAAGGAGAAGACUGCGGGUUCGAGUCCCGUACGGAACG [U3A U28A] | 0.865
GUUCCGUUGGCGUAAUGGUCACGCCUCUCCCUCCUAAGGCGACGACUGCGGGUUAGAGUCGCGUAGGGAACG [A20C G25C A40C A43C C55A C61G C66G] | ≤ 0.5
GUUACGUUGGCGUAACAGUAACGCGUCUCCCUCCUAAGGAGAAGACUGCGGGUUCGAGACCCGUACGGAACG [C4A U16C G17A U59A] | ≤ 0.5
GUUCCGUUGGCGUGAAGGUAACGCGUCUCCCUCCUAAGGAGAAGACUGCGGGUUCGAGUCCCGUACGGAACG [A14G U16A] | 0.886
